The source made the active and inactive calls. The calls are words filed in the database; no cut-off is given here.
Tests used:
Rattus norvegicus [1] = test: Antithrombotic activity in Sprague-Dawley rat model of blood stasis-induced venous thrombosis assessed as inhibition of thrombosis rate at 100 nmol/kg, sc measured after 1 hr; format: functional, organism-based
In short: (§1)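 Male SD rats given 100 nmol/kg s.c.; at 1 or 3 h, anesthetized with 10% chloral hydrate ([…]). Vena cava loosely ligated, collaterals tied, 2% rabbit thromboplastin given i.v., stasis 20 s later and held 20 min. Thrombus removed, dried 24 h at 50 °C, weighed; inhibition versus saline group; n = 6, mean ± SEM.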

[2] = AUC (0 to infinity) in Sprague-Dawley rat at 100 nmol/kg, sc; format: ADME; parameters: time infinity, dose 100 nmol/kg, route sc; conditions: in vivo; for AUC(0-inf): Sprague-Dawley, 100 nmol/kg
In short: (§2)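 Plasma level read from anti-FXa activity against a standard curve built by spiking pooled rat platelet-poor plasma with graded compound. Noncompartmental analysis; n = 4-6, mean ± SEM.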

[3] = AUC (0 to 32 hrs) in Sprague-Dawley rat at 100 nmol/kg, sc measured after 32 hrs; format: ADME, organism-based; parameters: time 32 hrs, dose 100 nmol/kg, route sc; conditions: in vivo; in short: as §2
Plasma [4] = test: Anticoagulant activity in human plasma assessed as prolongation of activated partial thromboplastin time by measuring concentration required to double APTT incubated for 3 mins by coagulometer analysis; format: functional; conditions: 0.05 h
In short: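 Standard human plasma (45 µL) plus sample (5 µL), 2 min at 37 °C, then APTT reagent for 3 min, then CaCl2; clotting time read on a coagulometer. Clotting time versus concentration fitted linearly; EC2.0 is the concentration doubling clotting time. Run in duplicate.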

Plasma [5] = test: Anticoagulant activity in human plasma assessed as prolongation of prothrombin time by measuring concentration required to double PT incubated for 3 mins by coagulometer analysis; format: functional; conditions: dose 128 µg/ml, 0.05 h
Plasma [6] = test: Anticoagulant activity in human plasma assessed as prolongation of thrombin time by measuring concentration required to double TT incubated for 3 mins by coagulometer analysis; format: functional; conditions: 0.05 h
Coagulation factor X [7] = biological target: T1, Coagulation factor X (Homo sapiens, UniProt P00742); test: Inhibition of coagulation factor Xa (unknown origin) using chromogenic substrate incubated for 7 min in presence of antithrombin by absorbance based assay
T1 sequence (P00742 41-179 limits assumed): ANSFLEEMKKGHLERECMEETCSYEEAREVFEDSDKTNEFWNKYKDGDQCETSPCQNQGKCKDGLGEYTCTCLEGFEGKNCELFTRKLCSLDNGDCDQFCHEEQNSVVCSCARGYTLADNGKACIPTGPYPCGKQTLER
T1 sequence (P00742 235-488 limits assumed): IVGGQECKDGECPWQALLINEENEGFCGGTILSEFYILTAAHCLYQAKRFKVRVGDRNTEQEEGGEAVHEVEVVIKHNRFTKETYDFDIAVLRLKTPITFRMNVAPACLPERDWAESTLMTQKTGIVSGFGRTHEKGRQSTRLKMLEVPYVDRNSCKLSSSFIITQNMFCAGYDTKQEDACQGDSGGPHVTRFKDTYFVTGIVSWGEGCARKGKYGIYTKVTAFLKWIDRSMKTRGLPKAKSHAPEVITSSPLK

Coagulation factor X [8] = biological target: T1, Coagulation factor X; test: Inhibition of heparin binding to factor 10a using chromogenic substrate incubated for 7 min by absorbance based assay
Plasma [9] = test: Anticoagulant activity in human platelet poor plasma assessed as inhibition of thrombin generation incubated for 3 mins by calibrated automated thrombogram analysis; format: functional, cell-free; conditions: 0.05 h
In short: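 Thrombin generation triggered in human platelet-poor plasma by a phospholipid/tissue factor reagent, monitored by calibrated automated thrombogram with readings every 15 s. Total thrombin taken as area under the thrombin-time curve; IC50 from dose-response. Triplicate.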

[10] = Tmax in Sprague-Dawley rat at 100 nmol/kg, sc; format: ADME; conditions: in vivo; in short: as §2
[11] = Cmax in Sprague-Dawley rat at 100 nmol/kg, sc; format: ADME; parameters: dose 100 nmol/kg, route sc; conditions: in vivo; in short: as §2
[12] = Half life in Sprague-Dawley rat at 100 nmol/kg, sc; format: ADME; conditions: in vivo; in short: as §2
[13] = Clearance in Sprague-Dawley rat at 100 nmol/kg, sc; format: ADME; conditions: in vivo; in short: as §2
[14] = Volume of distribution in Sprague-Dawley rat at 100 nmol/kg, sc; format: ADME; conditions: in vivo; in short: as §2
Rattus norvegicus [15] = test: Antithrombotic activity in Sprague-Dawley rat model of blood stasis-induced venous thrombosis assessed as inhibition of thrombosis rate at 100 nmol/kg, sc measured after 1 hr relative to control; format: functional; in short: as §1
Rattus norvegicus [16] = test: Antithrombotic activity in Sprague-Dawley rat model of blood stasis-induced venous thrombosis assessed as inhibition of thrombosis rate at 30 nmol/kg, sc measured after 2 hrs relative to control; format: functional
In short: (§3)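 Stasis/thromboplastin vena cava model in male SD rats 2 h after s.c. dosing at 30, 100 or 300 nmol/kg. Thrombus dried 24 h at 50 °C and weighed, then expressed as % of mean thrombus mass in the saline group (100% = no inhibition); n = 8-10, mean ± SEM.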

Rattus norvegicus [17] = test: Antithrombotic activity in Sprague-Dawley rat model of blood stasis-induced venous thrombosis assessed as inhibition of thrombosis rate at 100 nmol/kg, sc measured after 2 hrs relative to control; format: functional; in short: as §3
Rattus norvegicus [18] = test: Antithrombotic activity in Sprague-Dawley rat model of blood stasis-induced venous thrombosis assessed as inhibition of thrombosis rate at 300 nmol/kg, sc measured after 2 hrs relative to control; format: functional; in short: as §3
Rattus norvegicus [19] = test: Antithrombotic activity in Sprague-Dawley rat model of blood stasis-induced venous thrombosis assessed as inhibition of thrombosis rate at 100 nmol/kg, sc measured after 3 hrs; format: functional, organism-based; in short: as §1
Mus musculus = test: Antithrombotic activity in mouse model of tail-bleeding assessed as increase in blood loss at 2000 nmol/kg, sc; format: functional, organism-based
In short: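 Mouse tail-cut bleeding: 2000 nmol/kg s.c., tail cut 1.5 h after dosing, blood loss measured in µL; normal saline negative control; n ≥ 6, mean ± SEM, one-way ANOVA.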

CO[C@H]1O[C@H](COS(=O)(=O)[O-])[C@@H](O[C@@H]2O[C@@H](C(=O)[O-])[C@@H](O[C@H]3O[C@H](COS(=O)(=O)[O-])[C@@H](O[C@@H]4O[C@H](C(=O)[O-])[C@@H](O[C@H]5O[C@H](COS(=O)(=O)[O-])[C@@H](O)[C@H](O)[C@H]5NS(=O)(=O)[O-])[C@H](O)[C@H]4O)[C@H](OS(=O)(=O)[O-])[C@H]3NS(=O)(=O)[O-])[C@H](O)[C@H]2OS(=O)(=O)[O-])[C@H](O)[C@H]1NS(=O)(=O)[O-].[Na+].[Na+].[Na+].[Na+].[Na+].[Na+].[Na+].[Na+].[Na+].[Na+] [FONDAPARINUX SODIUM]
inhibition (Rattus norvegicus [1]): Active
AUC(0-inf) [2]: 1.12 µg·h/mL
AUC(0-t) at 32 h [3]: 1.07 µg·h/mL
EC (Plasma [4]): 51.2 µM
EC (Plasma [5]): >128 µg/mL
2TT (Plasma [6]): >128 µg/mL
IC50 (Coagulation factor X [7]): 0.0996 µM
IC50 (Coagulation factor X [8]): 1.91 µM
IC50 (Plasma [9]): 14.5 µM
Tmax [10]: 0.6 h
Cmax [11]: 0.519 µg/mL
half-life [12]: 1.2 h
CL/F [13]: 0.239 L/h/kg
Vd [14]: 0.097 L/kg
inhibition in vivo at 0.1 µmol/kg (Rattus norvegicus [15]): 55.7%
inhibition in vivo at 0.03 µmol/kg (Rattus norvegicus [16]): < 15%
inhibition (Rattus norvegicus [17]): Active
inhibition in vivo at 0.3 µmol/kg (Rattus norvegicus [18]): 59.3%

CO[C@H]1O[C@H](COS(=O)(=O)[O-])[C@@H](O[C@@H]2O[C@@H](C(=O)[O-])[C@@H](O[C@H]3O[C@H](COS(=O)(=O)[O-])[C@@H](O[C@@H]4O[C@H](C(=O)[O-])[C@@H](O[C@H]5O[C@H](COS(=O)(=O)[O-])[C@@H](O)[C@H](OC)[C@H]5OS(=O)(=O)[O-])[C@H](OC)[C@H]4O)[C@H](OS(=O)(=O)[O-])[C@H]3OS(=O)(=O)[O-])[C@H](OC)[C@H]2OS(=O)(=O)[O-])[C@H](OS(=O)(=O)[O-])[C@H]1OS(=O)(=O)[O-].[Na+].[Na+].[Na+].[Na+].[Na+].[Na+].[Na+].[Na+].[Na+].[Na+].[Na+]
inhibition (Rattus norvegicus [19]): Active
AUC(0-inf) [2]: 15.5 µg·h/mL
AUC(0-t) at 32 h [3]: 14.2 µg·h/mL
EC (Plasma [4]): 48.78 µM
EC (Plasma [5]): >128 µg/mL
2TT (Plasma [6]): >128 µg/mL
IC50 (Coagulation factor X [7]): 0.108 µM
IC50 (Coagulation factor X [8]): 0.788 µM
IC50 (Plasma [9]): 12.5 µM
Tmax [10]: 1.5 h
Cmax [11]: 2.02 µg/mL
half-life [12]: 6.2 h
CL/F [13]: 0.021 L/h/kg
Vd [14]: 0.131 L/kg
inhibition in vivo at 0.1 µmol/kg (Rattus norvegicus [15]): 56.9%
inhibition in vivo at 0.03 µmol/kg (Rattus norvegicus [16]): 48.6%
inhibition in vivo at 0.1 µmol/kg (Rattus norvegicus [17]): > 70%
inhibition in vivo at 0.3 µmol/kg (Rattus norvegicus [18]): 89.5%

CO[C@H]1O[C@H](COS(=O)(=O)[O-])[C@@H](O[C@@H]2O[C@@H](C(=O)[O-])[C@@H](O[C@H]3O[C@H](COS(=O)(=O)[O-])[C@@H](O[C@@H]4O[C@H](C(=O)[O-])[C@@H](O[C@H]5O[C@H](COS(=O)(=O)[O-])[C@@H](O)[C@H](OS(=O)(=O)[O-])[C@H]5OS(=O)(=O)[O-])[C@H](OC)[C@H]4O)[C@H](OS(=O)(=O)[O-])[C@H]3OS(=O)(=O)[O-])[C@H](OC)[C@H]2OS(=O)(=O)[O-])[C@H](OS(=O)(=O)[O-])[C@H]1OS(=O)(=O)[O-].[Na+].[Na+].[Na+].[Na+].[Na+].[Na+].[Na+].[Na+].[Na+].[Na+].[Na+].[Na+]
inhibition (Rattus norvegicus [1]): Active
AUC(0-inf) [2]: 6.75 µg·h/mL
AUC(0-t) at 32 h [3]: 6.35 µg·h/mL
EC (Plasma [4]): 33.05 µM
EC (Plasma [5]): >128 µg/mL
2TT (Plasma [6]): >128 µg/mL
IC50 (Coagulation factor X [7]): 0.0947 µM
IC50 (Coagulation factor X [8]): 0.779 µM
IC50 (Plasma [9]): 12.4 µM
Tmax [10]: 1 h
Cmax [11]: 1.25 µg/mL
half-life [12]: 4.8 h
CL/F [13]: 0.038 L/h/kg
Vd [14]: 0.183 L/kg
inhibition in vivo at 0.03 µmol/kg (Rattus norvegicus [16]): 39.5%
inhibition (Rattus norvegicus [17]): Active
inhibition (Rattus norvegicus [18]): Active

CO[C@H]1O[C@H](COS(=O)(=O)[O-])[C@@H](O[C@@H]2O[C@@H](C(=O)[O-])[C@@H](O[C@H]3O[C@H](COS(=O)(=O)[O-])[C@@H](O[C@@H]4O[C@H](C(=O)[O-])[C@@H](O[C@H]5O[C@H](COS(=O)(=O)[O-])[C@@H](OC)[C@H](OS(=O)(=O)[O-])[C@H]5OS(=O)(=O)[O-])[C@H](OC)[C@H]4OC(C)=O)[C@H](OS(=O)(=O)[O-])[C@H]3OS(=O)(=O)[O-])[C@H](OC)[C@H]2OS(=O)(=O)[O-])[C@H](OS(=O)(=O)[O-])[C@H]1OS(=O)(=O)[O-].[Na+].[Na+].[Na+].[Na+].[Na+].[Na+].[Na+].[Na+].[Na+].[Na+].[Na+].[Na+]
inhibition (Rattus norvegicus [19]): Active
AUC(0-inf) [2]: 15.1 µg·h/mL
AUC(0-t) at 32 h [3]: 12.8 µg·h/mL
EC (Plasma [4]): 32.47 µM
EC (Plasma [5]): >128 µg/mL
2TT (Plasma [6]): >128 µg/mL
IC50 (Coagulation factor X [7]): 0.0888 µM
IC50 (Coagulation factor X [8]): 1.13 µM
IC50 (Plasma [9]): 14.8 µM
Tmax [10]: 2 h
Cmax [11]: 1.14 µg/mL
half-life [12]: 15.1 h
CL/F [13]: 0.017 L/h/kg
Vd [14]: 0.136 L/kg
inhibition in vivo at 0.03 µmol/kg (Rattus norvegicus [16]): 33.2%
inhibition (Rattus norvegicus [17]): Active
inhibition (Rattus norvegicus [18]): Active
Activity (Mus musculus): Active

CO[C@H]1O[C@H](COS(=O)(=O)[O-])[C@@H](O[C@@H]2O[C@@H](C(=O)[O-])[C@@H](O[C@H]3O[C@H](COS(=O)(=O)[O-])[C@@H](O[C@@H]4O[C@H](C(=O)[O-])[C@@H](O[C@H]5O[C@H](COS(=O)(=O)[O-])[C@@H](O)[C@H](O)[C@H]5OS(=O)(=O)[O-])[C@H](OC)[C@H]4O)[C@H](OS(=O)(=O)[O-])[C@H]3OS(=O)(=O)[O-])[C@H](OC)[C@H]2OS(=O)(=O)[O-])[C@H](OS(=O)(=O)[O-])[C@H]1OS(=O)(=O)[O-].[Na+].[Na+].[Na+].[Na+].[Na+].[Na+].[Na+].[Na+].[Na+].[Na+].[Na+]
AUC [2]: 19.0532 µg·h/mL
AUC(0-t) at 32 h [3]: 17.6 µg·h/mL
EC (Plasma [4]): 40.83 µM
EC (Plasma [5]): >128 µg/mL
2TT (Plasma [6]): >128 µg/mL
IC50 (Coagulation factor X [7]): 0.141 µM
IC50 (Coagulation factor X [8]): 0.725 µM
IC50 (Plasma [9]): 12.2 µM
Tmax [10]: 2 h
Cmax [11]: 2.04 µg/mL
half-life [12]: 6.1 h
Vd [14]: 0.058 L/kg
inhibition in vivo at 0.1 µmol/kg (Rattus norvegicus [15]): 77.8%
inhibition in vivo at 0.03 µmol/kg (Rattus norvegicus [16]): < 15%
inhibition in vivo at 0.1 µmol/kg (Rattus norvegicus [17]): > 70%
inhibition in vivo at 0.3 µmol/kg (Rattus norvegicus [18]): 93.1%

— ChEMBL document CHEMBL5154796, “Chemical synthesis and pharmacological properties of heparin pentasaccharide analogues” (Eur J Med Chem, 2022)
